Experimental findings from ChEMBL document CHEMBL4819114, “Discovery of a potent and selective Axl inhibitor in preclinical model” (Bioorg Med Chem, 2021) are described below.

In brackets after ≈: the same amount, converted by molar mass. Activity calls are given as the source filed them. No cut-off for these calls is given here.

Sequence of Hepatocyte growth factor receptor (Homo sapiens) (P08581 whole entry): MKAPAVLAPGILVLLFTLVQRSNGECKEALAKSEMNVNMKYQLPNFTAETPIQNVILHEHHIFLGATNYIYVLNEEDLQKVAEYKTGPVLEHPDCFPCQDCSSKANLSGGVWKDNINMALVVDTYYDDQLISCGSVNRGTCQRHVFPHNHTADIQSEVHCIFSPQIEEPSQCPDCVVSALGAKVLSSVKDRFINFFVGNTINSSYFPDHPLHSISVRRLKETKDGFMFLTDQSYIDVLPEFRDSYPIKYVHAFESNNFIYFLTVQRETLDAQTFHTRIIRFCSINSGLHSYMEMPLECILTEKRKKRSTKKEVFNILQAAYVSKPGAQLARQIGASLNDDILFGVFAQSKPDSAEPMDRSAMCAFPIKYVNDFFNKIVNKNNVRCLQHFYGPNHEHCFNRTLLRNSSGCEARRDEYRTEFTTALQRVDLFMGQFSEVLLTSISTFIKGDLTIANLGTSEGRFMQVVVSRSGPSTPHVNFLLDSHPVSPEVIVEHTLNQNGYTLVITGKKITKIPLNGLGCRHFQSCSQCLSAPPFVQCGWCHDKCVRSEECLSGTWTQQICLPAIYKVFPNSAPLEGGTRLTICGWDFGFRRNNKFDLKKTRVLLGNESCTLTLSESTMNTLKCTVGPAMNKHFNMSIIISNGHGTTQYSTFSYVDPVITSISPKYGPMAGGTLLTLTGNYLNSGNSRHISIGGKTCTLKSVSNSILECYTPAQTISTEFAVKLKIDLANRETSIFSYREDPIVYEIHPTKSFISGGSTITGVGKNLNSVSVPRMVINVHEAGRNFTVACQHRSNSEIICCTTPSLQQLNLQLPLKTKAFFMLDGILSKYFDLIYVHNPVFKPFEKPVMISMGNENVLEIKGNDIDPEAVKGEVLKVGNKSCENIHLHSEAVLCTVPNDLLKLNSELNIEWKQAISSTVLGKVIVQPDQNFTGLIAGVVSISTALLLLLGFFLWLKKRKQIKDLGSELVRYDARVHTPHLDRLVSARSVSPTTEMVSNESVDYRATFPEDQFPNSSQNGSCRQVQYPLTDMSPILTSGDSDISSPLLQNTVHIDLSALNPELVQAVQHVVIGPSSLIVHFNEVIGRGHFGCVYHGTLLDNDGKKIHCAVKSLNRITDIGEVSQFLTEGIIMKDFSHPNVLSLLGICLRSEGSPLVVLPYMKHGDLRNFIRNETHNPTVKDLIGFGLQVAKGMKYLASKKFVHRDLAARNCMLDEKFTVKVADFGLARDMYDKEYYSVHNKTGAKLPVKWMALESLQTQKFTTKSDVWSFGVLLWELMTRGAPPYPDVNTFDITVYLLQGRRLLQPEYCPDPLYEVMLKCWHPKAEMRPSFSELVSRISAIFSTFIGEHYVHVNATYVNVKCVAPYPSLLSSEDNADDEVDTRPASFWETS

Tested on in one data set: not listed separately
Put plainly: Metabolic stability in mouse liver microsomes assessed as residual ratio measured after 30 mins in presence of NADPH by LC-MS/MS analysis relative to absence of NADPH. Type of data set: ADME, Microsome. As to conditions: read-out: Stabilty. The gist of the method: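 Incubation with mouse liver microsomes (0.5 mg/mL), 30 min at 37 °C, in 0.1 M potassium phosphate pH 7.4, 0.1 mM EDTA, 6 mM MgCl2 and an NADPH-generating system (β-NADP+, glucose-6-phosphate, G6P dehydrogenase). Quenched with acetonitrile/methanol (7:3) containing propranolol internal standard, then LC-MS/MS. Residual ratio with NADPH taken relative to without NADPH.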
On the technique in general: Liver microsomes are a subcellular fraction often used to study metabolism.
Take `CC(C)n1cc(C(=O)Nc2ccc(Oc3ccnc(NC(=O)CC4CCN(C)CC4)c3)cc2)c(=O)n(-c2ccc(F)cc2)c1=O`: the remaining at 0.5 h worked out at 81%.

Turning to `CN1CCC(CC(=O)Nc2cc(Oc3ccc(NC(=O)c4cc5c(n(-c6ccccc6)c4=O)CCCC5=O)cc3)ccn2)CC1`, the remaining at 0.5 h is 77%.

Regarding `CN1CCN(C2CCN(C(=O)Nc3cc(Oc4ccc(NC(=O)c5cn(C6CC6)c(=O)n(-c6ccc(F)cc6)c5=O)cc4)ncn3)CC2)CC1`, the remaining at 0.5 h is 87%.

With `CC(C)n1cc(C(=O)Nc2ccc(Oc3cc(NC(=O)N4CCCC4)ncn3)cc2)c(=O)n(-c2ccc(F)cc2)c1=O`, the remaining at 0.5 h was 59%.

For the compound `CN1CCN(C2CCN(C(=O)Nc3cc(Oc4ccc(NC(=O)c5cn(C)c(=O)n(-c6ccc(F)cc6)c5=O)cc4)ncn3)CC2)CC1`, the remaining at 0.5 h was found to be 99%.

For `CN1CCC(CC(=O)Nc2cc(Oc3ccc(NC(=O)c4cc5c(n(-c6ccccc6)c4=O)CCCC5=O)c(F)c3)ccn2)CC1`, the remaining at 0.5 h stood at 75%.

On to `CC(C)n1cc(C(=O)Nc2ccc(Oc3cc(NC(=O)N4CC(N(C)C)C4)ncn3)cc2)c(=O)n(-c2ccc(F)cc2)c1=O`, for which the remaining at 0.5 h came out at 0.3%.

As for `CC(C)n1cc(C(=O)Nc2ccc(Oc3ccnc(NC(=O)CC4CCN(C)CC4)c3)cc2F)c(=O)n(-c2ccc(F)cc2)c1=O`, the remaining at 0.5 h was determined as 76%.

For the compound `CC(C)n1cc(C(=O)Nc2ccc(Oc3cc(NC(=O)N4CC(N5CCCC5)C4)ncn3)cc2)c(=O)n(-c2ccc(F)cc2)c1=O`, the remaining at 0.5 h worked out at 1.3%.

`CC(C)n1cc(C(=O)Nc2cc(F)c(Oc3ccnc(NC(=O)N4CCC(N5CCN(C)CC5)CC4)c3)cc2F)c(=O)n(-c2ccc(F)cc2)c1=O`: the remaining at 0.5 h was determined as 86%.

For the compound `CC(C)n1cc(C(=O)Nc2ccc(Oc3cc(NC(=O)N4CC(O)C4)ncn3)cc2)c(=O)n(-c2ccc(F)cc2)c1=O`, the remaining at 0.5 h is 92%.

Tested on in a further data set: not listed separately
Put plainly: Toxicity in BALB/c mouse assessed as induction of necrosis in photoreceptor cells at 100 mg/kg, po administered for 14 days hematoxylin and eosin staining based assay. Type of data set: organism-based. As to conditions: in vivo, 336 h, time 14 day. A digest of the protocol:
(§1)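 Female BALB/cAJcl mice (n = 3 or 5/group) dosed orally once daily for 14 days at 100 mg/kg; controls untreated. Body weight tracked. At necropsy after dosing, eyes fixed in 3% glutaraldehyde/2.5% formalin, paraffin-embedded, sectioned, stained with hematoxylin-eosin, and the retina examined histopathologically.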
Consider `CC(C)n1cc(C(=O)Nc2cc(F)c(Oc3ccnc(NC(=O)N4CCC(N5CCN(C)CC5)CC4)c3)cc2F)c(=O)n(-c2ccc(F)cc2)c1=O`, for which the Activity result is listed as “Toxic”.

Tested on in the next data set: not listed separately
Kind of data set: Toxicity in BALB/c mouse assessed as effect on body weight at 100 mg/kg, po administered for 14 days. The data set is classed as organism-based. As to conditions: in vivo, 336 h, time 14 day. The gist of the method:
as §1
Consider `CC(C)n1cc(C(=O)Nc2cc(F)c(Oc3ccnc(NC(=O)N4CCC(N5CCN(C)CC5)CC4)c3)cc2F)c(=O)n(-c2ccc(F)cc2)c1=O`, for which the Activity result was “Non-Toxic”.

For the next data set, the target named is Tyrosine-protein kinase Lck (Homo sapiens) (UniProt P06239). Put plainly: Inhibition of LCK (unknown origin).
Sequence of Tyrosine-protein kinase Lck (Homo sapiens) (P06239 2-509 limits assumed): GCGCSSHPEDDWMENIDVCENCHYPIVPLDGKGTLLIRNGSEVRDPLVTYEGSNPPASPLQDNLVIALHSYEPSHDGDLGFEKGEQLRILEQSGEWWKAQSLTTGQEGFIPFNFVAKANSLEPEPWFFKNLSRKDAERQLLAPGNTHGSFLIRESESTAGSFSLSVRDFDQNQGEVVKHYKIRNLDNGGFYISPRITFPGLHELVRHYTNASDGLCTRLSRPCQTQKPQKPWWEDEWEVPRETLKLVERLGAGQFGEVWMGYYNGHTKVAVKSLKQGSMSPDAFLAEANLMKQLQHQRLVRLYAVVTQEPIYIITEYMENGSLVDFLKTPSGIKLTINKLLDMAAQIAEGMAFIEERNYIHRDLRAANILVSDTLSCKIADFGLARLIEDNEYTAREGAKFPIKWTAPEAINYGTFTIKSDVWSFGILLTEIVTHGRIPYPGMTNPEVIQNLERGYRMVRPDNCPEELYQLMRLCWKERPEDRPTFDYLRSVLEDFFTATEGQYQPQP
Conditions: not given
With `CC(C)n1cc(C(=O)Nc2cc(F)c(Oc3ccnc(NC(=O)N4CCC(N5CCN(C)CC5)CC4)c3)cc2F)c(=O)n(-c2ccc(F)cc2)c1=O`, the inhibition result is “Active”.

Another data set addresses Hepatocyte growth factor receptor (Homo sapiens) (UniProt P08581). Kind of data set: Inhibition of c-Met (unknown origin).
Conditions: not given
For the compound `CC(C)n1cc(C(=O)Nc2cc(F)c(Oc3ccnc(NC(=O)N4CCC(N5CCN(C)CC5)CC4)c3)cc2F)c(=O)n(-c2ccc(F)cc2)c1=O`, the inhibition entry was “Active”.

Tested on in a further data set: not listed separately
Put plainly: Kinetic solubility of compound in PBS buffer at pH 7 incubated for 15 mins by HPLC-UV analysis.
Conditions: not given
For orientation: kinetic solubility means solubility judged after dilution from a stock solution rather than from solid. `CC(C)n1cc(C(=O)Nc2ccc(Oc3ccnc(NC(=O)CC4CCN(C)CC4)c3)cc2)c(=O)n(-c2ccc(F)cc2)c1=O` returned a kinetic solubility at 0.25 h of 80 µM (≈ 49.2 µg/mL).

On to `CN1CCC(CC(=O)Nc2cc(Oc3ccc(NC(=O)c4cc5c(n(-c6ccccc6)c4=O)CCCC5=O)cc3)ccn2)CC1`, for which the kinetic solubility at 0.25 h came to 77 µM (≈ 46.6 µg/mL).

Regarding `CN1CCN(C2CCN(C(=O)Nc3cc(Oc4ccc(NC(=O)c5cn(C6CC6)c(=O)n(-c6ccc(F)cc6)c5=O)cc4)ncn3)CC2)CC1`, the solubility (kinetic) at 0.25 h is 89 µM (≈ 60.9 µg/mL).

`CC(C)n1cc(C(=O)Nc2ccc(Oc3cc(NC(=O)N4CCCC4)ncn3)cc2)c(=O)n(-c2ccc(F)cc2)c1=O`: the solubility (kinetic) at 0.25 h worked out at 1 µM (≈ 0.574 µg/mL). Against the preceding compound, the solubility kinetic at 0.25 h is about 89-fold lower.

On to `CN1CCN(C2CCN(C(=O)Nc3cc(Oc4ccc(NC(=O)c5cn(C)c(=O)n(-c6ccc(F)cc6)c5=O)cc4)ncn3)CC2)CC1`, for which the kinetic solubility at 0.25 h stood at 90 µM (≈ 59.2 µg/mL).

For the compound `CN1CCC(CC(=O)Nc2cc(Oc3ccc(NC(=O)c4cc5c(n(-c6ccccc6)c4=O)CCCC5=O)c(F)c3)ccn2)CC1`, the solubility (kinetic) at 0.25 h is 73 µM (≈ 45.5 µg/mL).

Compound `CC(C)n1cc(C(=O)Nc2ccc(Oc3ccnc(NC(=O)CC4CCN(C)CC4)c3)cc2F)c(=O)n(-c2ccc(F)cc2)c1=O` had a kinetic solubility at 0.25 h of 78 µM (≈ 49.3 µg/mL).

Take `CC(C)n1cc(C(=O)Nc2ccc(Oc3cc(NC(=O)N4CC(N5CCCC5)C4)ncn3)cc2)c(=O)n(-c2ccc(F)cc2)c1=O`: the kinetic solubility at 0.25 h is 80 µM (≈ 50.3 µg/mL).

For `CC(C)n1cc(C(=O)Nc2cc(F)c(Oc3ccnc(NC(=O)N4CCC(N5CCN(C)CC5)CC4)c3)cc2F)c(=O)n(-c2ccc(F)cc2)c1=O`, the kinetic solubility at 0.25 h came out at 76 µM (≈ 54.8 µg/mL).

For `CC(C)n1cc(C(=O)Nc2ccc(Oc3cc(NC(=O)N4CC(O)C4)ncn3)cc2)c(=O)n(-c2ccc(F)cc2)c1=O`, the solubility (kinetic) at 0.25 h was determined as 83 µM (≈ 47.8 µg/mL). This solubility kinetic at 0.25 h and that of the compound before are within 1.5-fold of each other.

A further data set has as its target T1, Tyrosine-protein kinase receptor TYRO3 (Homo sapiens) (UniProt Q06418).
T1 sequence (whole entry): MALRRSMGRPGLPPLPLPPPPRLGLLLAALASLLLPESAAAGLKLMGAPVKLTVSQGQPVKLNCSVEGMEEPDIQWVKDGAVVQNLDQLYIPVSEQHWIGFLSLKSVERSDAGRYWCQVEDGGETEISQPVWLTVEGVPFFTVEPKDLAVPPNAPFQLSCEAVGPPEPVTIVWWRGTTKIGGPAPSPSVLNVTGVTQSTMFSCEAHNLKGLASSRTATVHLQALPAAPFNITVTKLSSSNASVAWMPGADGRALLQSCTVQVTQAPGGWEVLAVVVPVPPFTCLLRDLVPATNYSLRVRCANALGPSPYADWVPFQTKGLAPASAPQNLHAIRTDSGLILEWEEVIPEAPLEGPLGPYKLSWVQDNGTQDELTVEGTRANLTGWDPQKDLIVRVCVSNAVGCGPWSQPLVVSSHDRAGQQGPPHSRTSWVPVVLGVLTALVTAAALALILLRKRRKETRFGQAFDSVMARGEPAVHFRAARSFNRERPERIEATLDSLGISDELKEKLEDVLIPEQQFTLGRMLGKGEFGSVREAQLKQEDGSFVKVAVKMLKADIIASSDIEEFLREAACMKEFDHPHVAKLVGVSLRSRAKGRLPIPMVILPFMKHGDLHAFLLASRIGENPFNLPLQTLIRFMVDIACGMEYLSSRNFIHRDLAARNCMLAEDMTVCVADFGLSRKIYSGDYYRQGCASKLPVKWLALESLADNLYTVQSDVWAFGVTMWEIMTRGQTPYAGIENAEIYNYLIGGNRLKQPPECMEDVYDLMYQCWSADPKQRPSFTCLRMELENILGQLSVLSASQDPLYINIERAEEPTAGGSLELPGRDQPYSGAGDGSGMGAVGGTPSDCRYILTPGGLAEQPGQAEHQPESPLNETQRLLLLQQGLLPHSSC
Kind of data set: Inhibition of Tyro3 (unknown origin).
Conditions: not given
Take `CC(C)n1cc(C(=O)Nc2cc(F)c(Oc3ccnc(NC(=O)N4CCC(N5CCN(C)CC5)CC4)c3)cc2F)c(=O)n(-c2ccc(F)cc2)c1=O`: the inhibition result is “Active”.
